Experimental data as given in ChEMBL document CHEMBL4689842, “EUbOPEN Chemogenomics Library wave 1” (2021).

Tested on: HEK-293T
Experiment: Multiplex assay against HEK293T;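 as to Population Tubulin-Different-Phenotype (%): share of the cells with healthy nuclei that show this phenotype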
Assay type: toxicity, cell-based
Conditions: human
Method in brief: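 Four dyes were applied at seeding to live cells: Hoechst33342, BioTracker Green Microtubule Cytoskeleton Dye, MitoTracker Red and Annexin V Alexa Fluor 680. Imaging after compound addition used a CQ1 microscope at 37°C and 5% CO2. CellPathfinder machine-learning gating then sorted cells into Hoechst high-intensity objects or normal cells, normal cells into healthy, pyknosed or fragmented nuclei, and pyknosed cells into mitotic or apoptotic, with tubulin, mitochondrial-mass and membrane-permeability phenotypes given as per cents of healthy-nucleus cells.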

[1] = 12 h, 1 µM, compound concentration 1 uM, replicate 1
[2] = 12 h, 1 µM, compound concentration 1 uM, replicate 2
[3] = 12 h, 10 µM, compound concentration 10 uM, replicate 1
[4] = 12 h, 10 µM, compound concentration 10 uM, replicate 2
[5] = 24 h, 1 µM, compound concentration 1 uM, replicate 1
[6] = 24 h, 1 µM, compound concentration 1 uM, replicate 2
[7] = 24 h, 10 µM, compound concentration 10 uM, replicate 1
[8] = 24 h, 10 µM, compound concentration 10 uM, replicate 2
[9] = 48 h, 1 µM, compound concentration 1 uM, replicate 1
[10] = 48 h, 1 µM, compound concentration 1 uM, replicate 2
[11] = 48 h, 10 µM, compound concentration 10 uM, replicate 1
[12] = 48 h, 10 µM, compound concentration 10 uM, replicate 2

Compound: CN(C)C(=O)C(CCN1CCC(O)(c2ccc(Cl)cc2)CC1)(c1ccccc1)c1ccccc1.Cl [LOPERAMIDE HYDROCHLORIDE]
- Population Apoptotic (%) [1]: 70%
- Population Fragmented Nuclei (%) [1]: 10%
- Population Healthy Nuclei (%) [1]: 37%
- Population Hoechst High Intensity Objects (%) [1]: 16%
- Population Membrane Permeable-Phenotype (%) [1]: 2%
- Population Mitochondria Different-Phenotype (%) [1]: 92%
- Population Mitotic Cells (%) [1]: 29%
- Population Normal (%) [1]: 83%
- Population Pyknosed Nuclei (%) [1]: 51%
- Population Tubulin-Different-Phenotype (%) [1]: 83%
- Total Cell Count [1]: 254
- Population Apoptotic (%) [2]: 56%
- Population Fragmented Nuclei (%) [2]: 4%
- Population Healthy Nuclei (%) [2]: 30%
- Population Hoechst High Intensity Objects (%) [2]: 0%
- Population Membrane Permeable-Phenotype (%) [2]: 6%
- Population Mitochondria Different-Phenotype (%) [2]: 95%
- Population Mitotic Cells (%) [2]: 43%
- Population Normal (%) [2]: 99%
- Population Pyknosed Nuclei (%) [2]: 65%
- Population Tubulin-Different-Phenotype (%) [2]: 85%
- Total Cell Count [2]: 208
- Population Apoptotic (%) [3]: 91%
- Population Fragmented Nuclei (%) [3]: 10%
- Population Healthy Nuclei (%) [3]: 7%
- Population Hoechst High Intensity Objects (%) [3]: 20%
- Population Membrane Permeable-Phenotype (%) [3]: 0%
- Population Mitochondria Different-Phenotype (%) [3]: 100%
- Population Mitotic Cells (%) [3]: 8%
- Population Normal (%) [3]: 79%
- Population Pyknosed Nuclei (%) [3]: 82%
- Population Tubulin-Different-Phenotype (%) [3]: 86%
- Total Cell Count [3]: 258
- Population Apoptotic (%) [4]: 98%
- Population Fragmented Nuclei (%) [4]: 6%
- Population Hoechst High Intensity Objects (%) [4]: 15%
- Population Mitotic Cells (%) [4]: 1%
- Population Normal (%) [4]: 84%
- Population Pyknosed Nuclei (%) [4]: 86%
- Population Tubulin-Different-Phenotype (%) [4]: 70%
- Total Cell Count [4]: 158
- Population Apoptotic (%) [5]: 73%
- Population Fragmented Nuclei (%) [5]: 11%
- Population Healthy Nuclei (%) [5]: 35%
- Population Hoechst High Intensity Objects (%) [5]: 16%
- Population Membrane Permeable-Phenotype (%) [5]: 1%
- Population Mitochondria Different-Phenotype (%) [5]: 90%
- Population Mitotic Cells (%) [5]: 26%
- Population Normal (%) [5]: 83%
- Population Pyknosed Nuclei (%) [5]: 53%
- Population Tubulin-Different-Phenotype (%) [5]: 80%
- Total Cell Count [5]: 259
- Population Apoptotic (%) [6]: 65%
- Population Fragmented Nuclei (%) [6]: 3%
- Population Healthy Nuclei (%) [6]: 48%
- Population Hoechst High Intensity Objects (%) [6]: 0%
- Population Membrane Permeable-Phenotype (%) [6]: 3%
- Population Mitochondria Different-Phenotype (%) [6]: 94%
- Population Mitotic Cells (%) [6]: 34%
- Population Normal (%) [6]: 99%
- Population Pyknosed Nuclei (%) [6]: 47%
- Population Tubulin-Different-Phenotype (%) [6]: 89%
- Total Cell Count [6]: 242
- Population Apoptotic (%) [7]: 88%
- Population Fragmented Nuclei (%) [7]: 16%
- Population Healthy Nuclei (%) [7]: 8%
- Population Hoechst High Intensity Objects (%) [7]: 23%
- Population Membrane Permeable-Phenotype (%) [7]: 0%
- Population Mitochondria Different-Phenotype (%) [7]: 100%
- Population Mitotic Cells (%) [7]: 11%
- Population Normal (%) [7]: 76%
- Population Pyknosed Nuclei (%) [7]: 75%
- Population Tubulin-Different-Phenotype (%) [7]: 73%
- Total Cell Count [7]: 297
- Population Apoptotic (%) [8]: 96%
- Population Fragmented Nuclei (%) [8]: 7%
- Population Hoechst High Intensity Objects (%) [8]: 12%
- Population Mitochondria Different-Phenotype (%) [8]: 91%
- Population Mitotic Cells (%) [8]: 3%
- Population Normal (%) [8]: 87%
- Population Pyknosed Nuclei (%) [8]: 84%
- Population Tubulin-Different-Phenotype (%) [8]: 75%
- Total Cell Count [8]: 162
- Population Apoptotic (%) [9]: 75%
- Population Fragmented Nuclei (%) [9]: 16%
- Population Healthy Nuclei (%) [9]: 45%
- Population Hoechst High Intensity Objects (%) [9]: 16%
- Population Membrane Permeable-Phenotype (%) [9]: 0%
- Population Mitochondria Different-Phenotype (%) [9]: 86%
- Population Mitotic Cells (%) [9]: 24%
- Population Normal (%) [9]: 83%
- Population Pyknosed Nuclei (%) [9]: 37%
- Population Tubulin-Different-Phenotype (%) [9]: 80%
- Total Cell Count [9]: 322
- Population Apoptotic (%) [10]: 71%
- Population Fragmented Nuclei (%) [10]: 6%
- Population Healthy Nuclei (%) [10]: 69%
- Population Hoechst High Intensity Objects (%) [10]: 3%
- Population Membrane Permeable-Phenotype (%) [10]: 1%
- Population Mitochondria Different-Phenotype (%) [10]: 83%
- Population Mitotic Cells (%) [10]: 28%
- Population Normal (%) [10]: 96%
- Population Pyknosed Nuclei (%) [10]: 23%
- Population Tubulin-Different-Phenotype (%) [10]: 89%
- Total Cell Count [10]: 305
- Population Apoptotic (%) [11]: 85%
- Population Fragmented Nuclei (%) [11]: 25%
- Population Healthy Nuclei (%) [11]: 0%
- Population Hoechst High Intensity Objects (%) [11]: 24%
- Population Membrane Permeable-Phenotype (%) [11]: 0%
- Population Mitochondria Different-Phenotype (%) [11]: 100%
- Population Mitotic Cells (%) [11]: 14%
- Population Normal (%) [11]: 75%
- Population Pyknosed Nuclei (%) [11]: 73%
- Population Tubulin-Different-Phenotype (%) [11]: 0%
- Total Cell Count [11]: 315
- Population Apoptotic (%) [12]: 98%
- Population Fragmented Nuclei (%) [12]: 9%
- Population Healthy Nuclei (%) [12]: 7%
- Population Hoechst High Intensity Objects (%) [12]: 19%
- Population Mitochondria Different-Phenotype (%) [12]: 90%
- Population Mitotic Cells (%) [12]: 1%
- Population Normal (%) [12]: 80%
- Population Pyknosed Nuclei (%) [12]: 82%
- Population Tubulin-Different-Phenotype (%) [12]: 72%
- Total Cell Count [12]: 181
